Data taken from ChEMBL document CHEMBL4390647, “Efficient click chemistry towards novel 1H-1,2,3-triazole-tethered 4H-chromene-d-glucose conjugates: Design, synthesis and evaluation of in vitro antibacterial, MRSA and antifungal activities” (Eur J Med Chem, 2019).
In brackets after ≈: the same amount, converted by molar mass.

Key:
Pseudomonas aeruginosa = assay: Antibacterial activity against Pseudomonas aeruginosa […] measured after 18 to 20 hrs by microbroth dilution method; type: functional
In short: (§1)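 Inoculum from a 4–6-h broth adjusted to 0.5 McFarland, final 5 × 10⁵ CFU/mL. Incubation at 35°C for 18–20 h. MIC taken as the lowest concentration giving complete inhibition of visible growth; three experiments.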

Staphylococcus aureus [1] = assay: Antibacterial activity against Staphylococcus aureus MRSA198 clinical isolate-1 measured after 18 to 20 hrs by microbroth dilution method; type: functional; conditions: MRSA198 isolate-1
Saccharomyces cerevisiae = assay: Antifungal activity against Saccharomyces cerevisiae SH 20 after 72 hrs by agar dilution method; type: functional; conditions: SH 20, 72 h
In short: (§2)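 Agar dilution on Sabouraud dextrose agar, with compounds at […] to 0.78 μM in twofold steps. Fungal suspensions at 10 CFU/mL as printed were applied to the compound-containing plates. Incubation at 35°C; MIC read after 72 h. Three experiments.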

Candida albicans = assay: Antifungal activity against Candida albicans ATCC 7754 after 72 hrs by agar dilution method; type: functional; conditions: ATCC 7754, 72 h; in short: as §2
Escherichia coli = assay: Antibacterial activity against Escherichia coli ATCC 25922 measured after 18 to 20 hrs by microbroth dilution method; type: functional; in short: as §1
Staphylococcus aureus [2] = assay: Antibacterial activity against Staphylococcus aureus ATCC 11632 after 18 to 20 hrs by microbroth dilution method; type: functional; in short: as §1
Bacillus subtilis = assay: Antibacterial activity against Bacillus subtilis ATCC 11774 after 18 to 20 hrs by microbroth dilution method; type: functional; in short: as §1
Salmonella typhimurium = assay: Antibacterial activity against Salmonella typhimurium ATCC 14028 measured after 18 to 20 hrs by microbroth dilution method; type: functional, Salmonella enterica subsp. enterica serovar Typhimurium; conditions: Salmonella enterica; in short: as §1
Aspergillus niger = assay: Antifungal activity against Aspergillus niger ATCC 439 measured after 72 hrs by agar dilution method; type: functional; conditions: ATCC 439, 72 h; in short: as §2
Staphylococcus aureus [3] = assay: Antibacterial activity against Staphylococcus aureus MRSA198 clinical isolate-2 measured after 18 to 20 hrs by microbroth dilution method; type: functional; conditions: MRSA198 isolate-2
[4] = Cytotoxicity against mouse RAW264.7 cells assessed as growth inhibition at 50 ug/mL after 120 hrs by MTT assay relative to control; type: cell-based; conditions: read-out: GI
In short: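 RAW 264.7 mouse macrophages were seeded at 25,000 cells/well and left to attach overnight. Compound in DMSO was added from a 200× concentrate, in duplicate wells, to a 50 μg/mL test level; DMSO served as control. Exposure 120 h at 37°C in 5% CO₂. MTT (4 mg/mL in PBS) was added for 4 h, formazan dissolved in DMSO, and absorbance read at 560 nm. Viability expressed as % of untreated cells, mean ± SE of at least three independent experiments.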

[5] = test system: Staphylococcus epidermidis; assay: Antibacterial activity against Staphylococcus epidermidis ATCC 12228 after 18 to 20 hrs by microbroth dilution method; type: functional; in short: as §1
Aspergillus flavus = assay: Antifungal activity against Aspergillus flavus ATCC 204304 measured after 72 hrs by agar dilution method; type: functional; conditions: ATCC 204304, 72 h; in short: as §2
Staphylococcus aureus [6] = assay: Antibacterial activity against Staphylococcus aureus MRSA198 clinical isolate-3 measured after 18 to 20 hrs by microbroth dilution method; type: functional; conditions: MRSA198 isolate-3
Klebsiella pneumoniae = assay: Antibacterial activity against measured after Klebsiella pneumoniae ATCC 4352 measured after 18 to 20 hrs by microbroth dilution method; type: functional; in short: as §1

CC(=O)OC[C@H]1O[C@@H](n2cc(COc3ccc4c(c3)OC(N)=C(C#N)C4c3cccc([N+](=O)[O-])c3)nn2)[C@H](OC(C)=O)[C@@H](OC(C)=O)[C@@H]1OC(C)=O (some centres not stated)
MIC (Pseudomonas aeruginosa): 12.5 µM (≈ 9.01 µg/mL)
MIC (Staphylococcus aureus [1]): 1.56 µM (≈ 1.12 µg/mL)
MIC (Saccharomyces cerevisiae): 6.25 µM (≈ 4.5 µg/mL)
MIC (Candida albicans): 200 µM (≈ 144 µg/mL)
MIC (Escherichia coli): 50 µM (≈ 36 µg/mL)
MIC (Staphylococcus aureus [2]): 3.12 µM (≈ 2.25 µg/mL)
MIC (Bacillus subtilis): 50 µM (≈ 36 µg/mL)
MIC (Salmonella typhimurium): 400 µM (≈ 288 µg/mL)
MIC (Aspergillus niger): 12.5 µM (≈ 9.01 µg/mL)
MIC (Staphylococcus aureus [3]): 6.25 µM (≈ 4.5 µg/mL)
inhibition at 120 h, 50 ug/mL [4]: 15.6%
MIC [5]: 400 µM (≈ 288 µg/mL)
MIC (Aspergillus flavus): 50 µM (≈ 36 µg/mL)
MIC (Staphylococcus aureus [6]): 3.12 µM (≈ 2.25 µg/mL)

CC(=O)OC[C@H]1O[C@@H](n2cc(COc3ccc4c(c3)OC(N)=C(C#N)C4c3ccc([N+](=O)[O-])cc3)nn2)[C@H](OC(C)=O)[C@@H](OC(C)=O)[C@@H]1OC(C)=O (some centres not stated)
MIC (Pseudomonas aeruginosa): 50 µM (≈ 36 µg/mL)
MIC (Staphylococcus aureus [1]): 400 µM (≈ 288 µg/mL)
MIC (Saccharomyces cerevisiae): 3.12 µM (≈ 2.25 µg/mL)
MIC (Candida albicans): 25 µM (≈ 18 µg/mL)
MIC (Escherichia coli): 400 µM (≈ 288 µg/mL)
MIC (Staphylococcus aureus [2]): 400 µM (≈ 288 µg/mL)
MIC (Bacillus subtilis): 50 µM (≈ 36 µg/mL)
MIC (Staphylococcus aureus [3]): 400 µM (≈ 288 µg/mL)
inhibition at 120 h, 50 ug/mL [4]: 27.6%
MIC [5]: 50 µM (≈ 36 µg/mL)
MIC (Aspergillus flavus): 1.56 µM (≈ 1.12 µg/mL)
MIC (Staphylococcus aureus [6]): 200 µM (≈ 144 µg/mL)
MIC (Klebsiella pneumoniae): 12.5 µM (≈ 9.01 µg/mL)

COc1ccc(C2C(C#N)=C(N)Oc3cc(OCc4cn([C@@H]5O[C@H](COC(C)=O)[C@@H](OC(C)=O)[C@H](OC(C)=O)[C@H]5OC(C)=O)nn4)ccc32)cc1 (some centres not stated)
MIC (Pseudomonas aeruginosa): 100 µM (≈ 70.6 µg/mL)
MIC (Staphylococcus aureus [1]): 12.5 µM (≈ 8.82 µg/mL)
MIC (Saccharomyces cerevisiae): 12.5 µM (≈ 8.82 µg/mL)
MIC (Candida albicans): 1.56 µM (≈ 1.1 µg/mL)
MIC (Escherichia coli): 200 µM (≈ 141 µg/mL)
MIC (Staphylococcus aureus [2]): 25 µM (≈ 17.6 µg/mL)
MIC (Bacillus subtilis): 12.5 µM (≈ 8.82 µg/mL)
MIC (Salmonella typhimurium): 1.56 µM (≈ 1.1 µg/mL)
MIC (Aspergillus niger): 200 µM (≈ 141 µg/mL)
MIC (Staphylococcus aureus [3]): 12.5 µM (≈ 8.82 µg/mL)
inhibition at 120 h, 50 ug/mL [4]: 29.6%
MIC [5]: 200 µM (≈ 141 µg/mL)
MIC (Aspergillus flavus): 12.5 µM (≈ 8.82 µg/mL)
MIC (Staphylococcus aureus [6]): 12.5 µM (≈ 8.82 µg/mL)

CC(=O)OC[C@H]1O[C@@H](n2cc(COc3ccc4c(c3)OC(N)=C(C#N)C4c3ccc(C(C)C)cc3)nn2)[C@H](OC(C)=O)[C@@H](OC(C)=O)[C@@H]1OC(C)=O (some centres not stated)
MIC (Pseudomonas aeruginosa): 6.25 µM (≈ 4.49 µg/mL)
MIC (Staphylococcus aureus [1]): 400 µM (≈ 287 µg/mL)
MIC (Saccharomyces cerevisiae): 12.5 µM (≈ 8.97 µg/mL)
MIC (Candida albicans): 3.12 µM (≈ 2.24 µg/mL)
MIC (Escherichia coli): 200 µM (≈ 144 µg/mL)
MIC (Staphylococcus aureus [2]): 100 µM (≈ 71.8 µg/mL)
MIC (Bacillus subtilis): 6.25 µM (≈ 4.49 µg/mL)
MIC (Salmonella typhimurium): 50 µM (≈ 35.9 µg/mL)
MIC (Staphylococcus aureus [3]): 400 µM (≈ 287 µg/mL)
inhibition at 120 h, 50 ug/mL [4]: 17.9%
MIC [5]: 400 µM (≈ 287 µg/mL)
MIC (Aspergillus flavus): 50 µM (≈ 35.9 µg/mL)
MIC (Staphylococcus aureus [6]): 200 µM (≈ 144 µg/mL)
MIC (Klebsiella pneumoniae): 1.56 µM (≈ 1.12 µg/mL)

CC(=O)OC[C@H]1O[C@@H](n2cc(COc3ccc4c(c3)OC(N)=C(C#N)C4c3ccc(C)cc3)nn2)[C@H](OC(C)=O)[C@@H](OC(C)=O)[C@@H]1OC(C)=O (some centres not stated)
MIC (Pseudomonas aeruginosa): 400 µM (≈ 276 µg/mL)
MIC (Saccharomyces cerevisiae): 3.12 µM (≈ 2.15 µg/mL)
MIC (Candida albicans): 400 µM (≈ 276 µg/mL)
MIC (Escherichia coli): 12.5 µM (≈ 8.62 µg/mL)
MIC (Staphylococcus aureus [2]): 400 µM (≈ 276 µg/mL)
MIC (Bacillus subtilis): 50 µM (≈ 34.5 µg/mL)
MIC (Salmonella typhimurium): 200 µM (≈ 138 µg/mL)
MIC (Aspergillus niger): 100 µM (≈ 69 µg/mL)
inhibition at 120 h, 50 ug/mL [4]: 19.6%
MIC [5]: 400 µM (≈ 276 µg/mL)
MIC (Aspergillus flavus): 3.12 µM (≈ 2.15 µg/mL)
MIC (Staphylococcus aureus [6]): 400 µM (≈ 276 µg/mL)
MIC (Klebsiella pneumoniae): 400 µM (≈ 276 µg/mL)

CC(=O)OC[C@H]1O[C@@H](n2cc(COc3ccc4c(c3)OC(N)=C(C#N)C4c3ccc(Cl)cc3Cl)nn2)[C@H](OC(C)=O)[C@@H](OC(C)=O)[C@@H]1OC(C)=O (some centres not stated)
MIC (Pseudomonas aeruginosa): 50 µM (≈ 37.2 µg/mL)
MIC (Staphylococcus aureus [1]): 6.25 µM (≈ 4.65 µg/mL)
MIC (Saccharomyces cerevisiae): 400 µM (≈ 298 µg/mL)
MIC (Candida albicans): 100 µM (≈ 74.5 µg/mL)
MIC (Escherichia coli): 3.12 µM (≈ 2.32 µg/mL)
MIC (Staphylococcus aureus [2]): 12.5 µM (≈ 9.31 µg/mL)
MIC (Bacillus subtilis): 3.12 µM (≈ 2.32 µg/mL)
MIC (Salmonella typhimurium): 3.12 µM (≈ 2.32 µg/mL)
MIC (Staphylococcus aureus [3]): 1.56 µM (≈ 1.16 µg/mL)
inhibition at 120 h, 50 ug/mL [4]: 18.1%
MIC [5]: 12.5 µM (≈ 9.31 µg/mL)
MIC (Aspergillus flavus): 25 µM (≈ 18.6 µg/mL)
MIC (Staphylococcus aureus [6]): 3.12 µM (≈ 2.32 µg/mL)
MIC (Klebsiella pneumoniae): 200 µM (≈ 149 µg/mL)

CC(=O)OC[C@H]1O[C@@H](n2cc(COc3ccc4c(c3)OC(N)=C(C#N)C4c3ccccc3Cl)nn2)[C@H](OC(C)=O)[C@@H](OC(C)=O)[C@@H]1OC(C)=O (some centres not stated)
MIC (Pseudomonas aeruginosa): 12.5 µM (≈ 8.88 µg/mL)
MIC (Candida albicans): 25 µM (≈ 17.8 µg/mL)
MIC (Escherichia coli): 1.56 µM (≈ 1.11 µg/mL)
MIC (Staphylococcus aureus [2]): 200 µM (≈ 142 µg/mL)
MIC (Bacillus subtilis): 1.56 µM (≈ 1.11 µg/mL)
MIC (Salmonella typhimurium): 6.25 µM (≈ 4.44 µg/mL)
MIC (Aspergillus niger): 400 µM (≈ 284 µg/mL)
inhibition at 120 h, 50 ug/mL [4]: 21.1%
MIC [5]: 3.12 µM (≈ 2.22 µg/mL)
MIC (Aspergillus flavus): 6.25 µM (≈ 4.44 µg/mL)
MIC (Staphylococcus aureus [6]): 400 µM (≈ 284 µg/mL)
MIC (Klebsiella pneumoniae): 400 µM (≈ 284 µg/mL)

CC(=O)OC[C@H]1O[C@@H](n2cc(COc3ccc4c(c3)OC(N)=C(C#N)C4c3cccc(Cl)c3Cl)nn2)[C@H](OC(C)=O)[C@@H](OC(C)=O)[C@@H]1OC(C)=O (some centres not stated)
MIC (Pseudomonas aeruginosa): 6.25 µM (≈ 4.65 µg/mL)
MIC (Staphylococcus aureus [1]): 200 µM (≈ 149 µg/mL)
MIC (Candida albicans): 25 µM (≈ 18.6 µg/mL)
MIC (Escherichia coli): 200 µM (≈ 149 µg/mL)
MIC (Staphylococcus aureus [2]): 50 µM (≈ 37.2 µg/mL)
MIC (Bacillus subtilis): 25 µM (≈ 18.6 µg/mL)
MIC (Salmonella typhimurium): 50 µM (≈ 37.2 µg/mL)
MIC (Aspergillus niger): 200 µM (≈ 149 µg/mL)
MIC (Staphylococcus aureus [3]): 200 µM (≈ 149 µg/mL)
inhibition at 120 h, 50 ug/mL [4]: 23.8%
MIC [5]: 200 µM (≈ 149 µg/mL)
MIC (Aspergillus flavus): 200 µM (≈ 149 µg/mL)
MIC (Staphylococcus aureus [6]): 100 µM (≈ 74.5 µg/mL)
